For data set [1], the system named is P388. Conditions: Mus musculus.
Data set [2] has as its system P388. The data set can be described thus: The compound was tested for its potency against lymphocytic leukemia P388 screen in mice. Type of data set: functional, Mus musculus.
The species entered for data set [3] is Mus musculus. The data set can be described thus: Dose of compound which caused an average weight loss >3g in a set of mice or the death of one or more of the mice in the set in the P388 NCI screen. Type of data set: functional. In short, it runs like this:
(§1)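 P388 leukemia-bearing mice, 20–22 g; one im injection daily for 9 days, compound in hydroxypropylcellulose suspension or aqueous solution. Toxic dose = lowest dose level at which ≥1 mouse died on or by day 5, or group mean weight loss >3 g; converted to μmol/kg.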

A short description of data set [4]: (§2) Toxicity found after a single im injection. The total number of deaths were counted after 7 days and LD50 was determined by probit analysis. The class given is organism-based. Conditions: mouse, in vivo, read-out: Toxicity. The method in brief: (§3)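 NIH general purpose mice (ca. 20 g), ten per dose level, usually ≥5 dose levels; single im injection in Emulphor EL-620 mixture, vehicle-only group of ten as control. Survivors counted at day 7; LD50 with 95% confidence interval by probit analysis, converted to μmol/kg.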

The species named for data set [5] is Mus musculus. The data set can be described thus: Dose of compound which caused an average weight loss >3g in a set of mice or the death of one or more of the mice in the set in the P388 NCI screen. Type of data set: functional. In short, it runs like this: as §1
Data set [6] has as its system Mus musculus. The description is as §2. Type of data set: functional. The method in brief: as §3
The subject of data set [7] is Mus musculus. The data set can be described thus: Toxicity found after a single im injection. The total number of deaths were counted after 7 days and LD50 was determined by probit analysis; 101.5-317.8. The class given is functional. In short, it runs like this:
as §3

Data set [8] has as its system Mus musculus. The data set can be described thus: Toxicity found after a single im injection. The total number of deaths were counted after 7 days and LD50 was determined by probit analysis; 28.6-63.9. Type of data set: functional. The method in brief:
as §3

Data set [9] has as its system Mus musculus. The data set can be described thus: Toxicity found after a single im injection. The total number of deaths were counted after 7 days and LD50 was determined by probit analysis; 2.4-5.1. The class given is functional. In short, it runs like this: as §3
The test system of data set [10] is P388. The data set can be described thus: The compound was tested for its potency against lymphocytic leukemia P388 screen in mice; Inactive. Type of data set: functional, cell-based. Conditions: Mus musculus.
In data set [11] the test system is Mus musculus. The data set can be described thus: Toxicity found after a single im injection. The total number of deaths were counted after 7 days and LD50 was determined by probit analysis; 0.9-1.3. The class given is functional. The method in brief:
as §3

For data set [12], the system named is Mus musculus. The data set can be described thus: Toxicity found after a single im injection. The total number of deaths were counted after 7 days and LD50 was determined by probit analysis; 82.9-163.4. Type of data set: functional. In short, it runs like this:
as §3

The test system of data set [13] is Mus musculus. The data set can be described thus: Toxicity found after a single im injection. The total number of deaths were counted after 7 days and LD50 was determined by probit analysis; 6.4-11.8. Type of data set: functional. The method in brief:
as §3

Data set [14] relates to Mus musculus. The data set can be described thus: Toxicity found after a single im injection. The total number of deaths were counted after 7 days and LD50 was determined by probit analysis; 2.5-4.0. The class given is functional. In short, it runs like this:
as §3

Activity calls are given as the source filed them. The rule behind the calls is not given here. Where only a bound is given, the exact number is not on record here.

On to `COc1c(O[C@H]2O[C@H](CO)[C@@H](O)[C@H](O)[C@H]2O)cc2c(c1OC)-c1ccc(OC)c(=O)cc1C(NC(C)=O)CC2` (some centres not stated), for which the Potency entry in the data set on P388 [1] is “inactive”.

Molecule `COc1cc2c(c(OC)c1OC)-c1ccc(OC)c(=O)cc1[C@@H](N(C)Cc1ccccc1O)CC2` [SPECIOSINE] displayed a Potency in the data set on P388 [2] of 22 µM/kg. In the data set listed under Mus musculus [3], the Toxicity was determined as 83.9 µM/kg. The LD50 at 168 h in [4] was determined as 296 µmol/kg.

On to `COc1cc2c(c(O)c1OC)-c1ccc(SC)c(=O)cc1[C@@H](NC(C)=O)CC2`, for which the Potency result with P388 [1] is “inactive”.

The molecule `COc1cc2c(c(OC)c1OC)-c1ccc(OC)c(=O)cc1C(=O)CC2` had a Potency with P388 [2] of 9.6 µM/kg. For the same molecule, in the data set listed under Mus musculus [5], the Toxicity worked out at 28.1 µM/kg.

For the molecule `COc1cc2c(c(OC(C)=O)c1OC)-c1ccc(OC)c(=O)cc1[C@@H](NC(C)=O)CC2`, in the data set with P388 [1], the Potency entry is “inactive”. Also, the figures for the Toxicity in the data set listed under Mus musculus [5] and in the data set with Mus musculus [6] were 46.8 µM/kg and 205.9 µM/kg, respectively.

As for `COc1cc2c(c(OC)c1OC)-c1ccc(OC)c(=O)cc1[C@@H](N(C)C=O)CC2`, in the data set with P388 [2], the Potency was 1.7 µM/kg. For the same molecule, the results for the Toxicity in the data set with Mus musculus [7] and in the data set listed under Mus musculus [5] were 179.7 µM/kg and 6.3 µM/kg, respectively.

Regarding `COc1cc2c(c(OC)c1OC)-c1ccc(=O)c(OC)cc1[C@@H](N(C)C(C)=O)CC2`, the Potency result in the data set on P388 [1] was “inactive”.

`COc1cc2c(c(OC)c1O)-c1ccc(OC)c(=O)cc1[C@@H](NC(C)=O)CC2` [2-DESMETHYLCOLCHICIN]: the Potency in the data set with P388 [2] worked out at 13.8 µM/kg. Moreover, the values for the Toxicity with Mus musculus [8] and in the data set listed under Mus musculus [5] were 42.9 µM/kg and 51.9 µM/kg, respectively.

In the data set on P388 [2], `COc1cc2c(c(OC)c1OC)-c1ccc(OC)c(=O)cc1[C@@H](N(C)C(C)=O)CC2` had a Potency of 0.4 µM/kg. Besides, the figures for the Toxicity in the data set with Mus musculus [9] and in the data set filed under Mus musculus [5] were 3.6 µM/kg and 3 µM/kg, respectively.

In the case of `COc1cc2c(c(OC)c1OC)-c1ccc(=O)c(OC)cc1[C@@H](N(C)C)CC2`, the Potency entry with P388 [10] was “inactive”.

On to `COc1cc2c(c(OC)c1OC)-c1ccc(=O)c(OC)cc1[C@@H](N(C)C=O)CC2`, for which the Potency result in the data set on P388 [1] is “inactive”.

The molecule `COc1cc2c(c(OC)c1OC)-c1ccc(OC)c(=O)cc1CC=C2` gave a Potency in the data set with P388 [2] of 15.9 µM/kg. In the data set listed under Mus musculus [3], this molecule returned a Toxicity of 29.4 µM/kg. The LD50 at 168 h in [4] is about 300 µmol/kg.

Turning to `COc1cc2c(c(OC)c1OC)-c1ccc(=O)c(OC)cc1[C@@H](NC(=O)C(F)(F)F)CC2`, in the data set with P388 [1], the Potency result is “inactive”.

`COc1cc2c(c(OC)c1OC)-c1ccc(OC)c(=O)cc1[C@@H](NC(=O)C(F)(F)F)CC2` had a Potency in the data set with P388 [2] of 0.4 µM/kg. Besides, the Toxicity in the data set listed under Mus musculus [5] came to 0.9 µM/kg; in the data set with Mus musculus [11], 1.1 µM/kg.

For the molecule `COc1cc2c(c(O)c1OC)-c1ccc(OC)c(=O)cc1[C@@H](NC(C)=O)CC2`, in the data set on P388 [2], the Potency stood at 86 µM/kg. Besides, the Toxicity in the data set listed under Mus musculus [5] was 103.9 µM/kg; in the data set with Mus musculus [6], over 520 µM/kg.

Molecule `COc1cc2c(c(OC)c1OC)-c1ccc(OC)c(=O)cc1[C@@H](N(C)C)CC2` came in with a Potency with P388 [2] of 68 µM/kg. The molecule further came in with a Toxicity in the data set listed under Mus musculus [3] of 51.9 µM/kg. Moreover, the LD50 at 168 h in [4] amounted to 520 µmol/kg.

Turning to `COc1cc2c(c(OC)c1OC)-c1ccc(=O)c(OC)cc1CC=C2`, in the data set on P388 [10], the Potency result is “inactive”.

Consider `COc1cc2c(c(OC)c1OC)-c1ccc(OC)c(=O)cc1[C@H](NC(C)=O)CC2`, for which, in the data set with Mus musculus [12], the Toxicity is 122.6 µM/kg.

Regarding `COC1=CC=C2C(=C(NC(C)=O)CCc3cc(OC)c(OC)c(OC)c32)CC1=O`, the Potency entry with P388 [1] was “inactive”.

`COc1cc2c(c(OC)c1OC)-c1ccc(OC)c(=O)cc1[C@@H](N(C)C(=O)C(F)(F)F)CC2`: the Potency in the data set on P388 [2] was determined as 1.5 µM/kg. Moreover, the results for the Toxicity in the data set filed under Mus musculus [5] and with Mus musculus [13] were 5.4 µM/kg and 8.8 µM/kg, respectively.

For the molecule `COc1cc2c(c(OC)c1OC)-c1ccc(OC)c(=O)cc1[C@@H](NC(C)=O)CC2` [COLCHICINE], in the data set on P388 [2], the Potency was determined as 0.4 µM/kg. The Toxicity in the data set with Mus musculus [14] worked out at 3 µM/kg; in the data set listed under Mus musculus [5], 2.5 µM/kg.

In turn, `CN[C@H]1CCc2cc(OC)c(OC)c(OC)c2-c2ccc(OC)c(=O)cc21` [DEMECOLCINE] registered a Potency in the data set with P388 [2] of 10.8 µM/kg. Further, in the data set filed under Mus musculus [5], the Toxicity worked out at 21.6 µM/kg.

Take `CN[C@H]1CCc2cc(OC)c(OC)c(OC)c2-c2ccc(=O)c(O)cc21`: the Potency result with P388 [1] was “inactive”.

The record behind these values is ChEMBL document CHEMBL1121793, “Biological effects of modified colchicines. Improved preparation of 2-demethylcolchicine, 3-demethylcolchicine, and (+)-colchicine and reassignment of the position of the double bond in dehydro-7-deacetamidocolchicines” (J Med Chem, 1981).
